We go through 7 compounds from publication PMC11905928 (Cell reports. Physical science, 2024).

Broadly, the viability is a per cent measure of how many cells are alive, often set against a control. A lower viability goes with a greater loss of cells. A word on the IC50: it is the concentration that inhibits the measured activity by half. Usually solubility stands for the concentration that dissolves in the medium under given conditions. The low end stands for a poorly soluble substance, the high end for a readily soluble substance.

Values after ≈ are worked out from the molar mass of the structure shown. Counter-ions that a name gives are not always drawn. Like-named read-outs stand apart in the source and are kept apart here.

In data set [1] the test system is human microglia cells (C20 cell line). Briefly: MTT cell viability, protection against Aβ1–42 induced toxicity. Format: cell-based. The settings on record: 48 h; for viability: C20, Aβ1–42 500 nM; for viability at 0.5 µM: Homo sapiens, Microglia.
The target in data set [2] is Aβ19–20 (FF) dimerization (Homo sapiens, UniProt P05067). Briefly: biochemical. The settings on record: for IC50: Hill equation, FJ, 200 mM KCl.
A further data set can be described thus: Solubility. It counts as physicochemical.
For the next data set, the system named is C20 cells. The data set can be described thus: MTT cell viability, compound by itself. Format: cell-based, human. The essentials:
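MTT assay on human microglial C20 cells, run by dose and also by incubation time at 1 uM of test compound. At least three independent experiments, each with 10 technical replicates; error bars are SDs.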

Another data set has as its target Aβ1–42 aggregation (Homo sapiens, UniProt P05067). The data set can be described thus: Thioflavin T. Format: biochemical. The settings on record: for normalized fluorescent intensity with respect to positive control Aβ1–42+ThT: Aβ1–42 preincubated 24 h.
The subject of data set [3] is neuroblastoma SH-SY5Y cells. Briefly: MTT cell viability, Aβ1–42 treated neuroblastoma cells. Format: cell-based. The settings on record: 10 μM Aβ1–42, Figure S32.

Chain of Aβ1–42 aggregation (P05067 672-713): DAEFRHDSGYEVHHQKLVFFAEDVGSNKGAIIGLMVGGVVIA

Take `O=C(/C=C/c1ccc(O)c(O)c1)O[C@H](Cc1ccc(O)c(O)c1)C(=O)O` [Rosmarinic acid (RA), rosmarinic acid, reference compound]: the values for the viability in data set [1] (compound 1 μM) and in data set [1] (compound 5 μM) were 66% ± 2% and 69% ± 2%, respectively. Further, the viability at 0.5 µM in data set [1] was 67%. In data set [2] (IC50 on the FF-dimerization), this compound yielded a half-inhibitory concentration (IC50) of 13.1 µM.

`CN(C)[C@@H]1C(O)=C(C(N)=O)C(=O)[C@@]2(O)C(O)=C3C(=O)c4c(O)cccc4[C@@](C)(O)[C@H]3C[C@@H]12` [Tetracycline, tetracycline] returned a half-maximal inhibitory concentration (IC50) in data set [2] (IC50 on the FF-dimerization) of 77.6 µM.

In data set [2] (IC50 on the FF-dimerization), `C[C@H](Cc1ccc(O)c(O)c1)[C@@H](C)Cc1ccc(O)c(O)c1` [Nordihydroguaiaretic acid (NDGA), nordihydroguaiaretic acid] had an IC50 of 107 µM.

Consider `COc1cc(/C=C/C(=O)CC(=O)/C=C/c2ccc(O)c(OC)c2)ccc1O` [curcumin], for which the “effect on the FF-dimerization (in words)” value in data set [2] is “strong inhibition effect”.

On to `Cc1c2ccncc2c(C)c2c1[nH]c1ccccc12` [Ellipticine], for which the viability in data set [1] (compound 0.05 μM) is 65% ± 3%; in data set [1] (compound 0.1 μM), 64% ± 4%. This compound also had a viability at 0.5 µM in data set [1] of 61%. Further, in data set [2] (single-molecule screening of NIH library), the “effect on the FF-dimerization (in words)” value was “concentration-dependent promotion effect”. The solubility was ≤ 200 µM in “Solubility” (aqueous buffer) and 1200 µM (≈ 296 µg/mL) in “Solubility” (methanol-water (16:84 v/v), aqueous with cosolvent or surfactant or cyclodextrin). In addition, the “C20 cell viability at high concentrations (in words)” value with C20 cells (high-concentration range such as 5 μM, Figure S31) is “significantly influenced”. The “normalized fluorescent intensity with respect to positive control Aβ1–42+ThT” value at Aβ1–42 aggregation (0.2 μM compound, ThT 3.75 μM) was determined as 106%; at Aβ1–42 aggregation (0.5 μM compound, ThT 3.75 μM), 112%. Also, the “effect on Aβ1–42 aggregation (in words)” value was “inhibition effect” at Aβ1–42 aggregation (concentration >1 μM) and “stimulator” at Aβ1–42 aggregation (low-concentration range ≤0.5 μM). The “effect on cells treated with Aβ1–42 (in words)” value in data set [3] is recorded as “protective effects”.

As for `O=C(O[C@@H]1Cc2c(O)cc(O)cc2O[C@@H]1c1cc(O)c(O)c(O)c1)c1cc(O)c(O)c(O)c1` [Epigallocatechin gallate (EGCG), epigallocatechin gallate], the IC50 in data set [2] (read-out: IC50 on the FF-dimerization) was determined as 26.3 µM.

In turn, `COc1cccc2c1C(=O)c1c(O)c3c(c(O)c1C2=O)C[C@@](O)(C(C)=O)C[C@@H]3O[C@H]1C[C@H](N)[C@H](O)[C@H](C)O1` [Daunorubicin hydrochloride, reference compound] returned an IC50 in data set [2] (IC50 on the FF-dimerization) of 3.5 µM. The “toxicity of the compound by itself (in words)” value in the data set on C20 cells (C20 cells) is recorded as “showed a toxicity effect by itself”. The “effect on Aβ1–42 aggregation (in words)” value on Aβ1–42 aggregation (after 24-h incubation, ThT 3.75 μM) was “inhibitory effects”.
